This is an account of results in ChEMBL document CHEMBL3259741, “Three new cucurbitane triterpenoids from Hemsleya penxianensis and their cytotoxic activities” (Bioorg Med Chem Lett, 2014).

Values after ≈ are worked out from the molar mass of the structure shown.

Format in all cases: functional, cell-based
Test [1] can be described thus: Cytotoxicity against human H460 cells after 48 hrs by MTT assay. Conditions: NCI-H460, 48 h. In outline:
(§1)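 Cells in RPMI1640 with 15% FBS were trypsinized (0.25%) and seeded at 1 × 10^5/mL, then incubated 24 h at 37 °C in 5% CO2. Agents were added at final concentrations of 50, 10, 2, 0.4 and 0.08 for a further 48 h. MTT (0.5%) was applied for 4 h, formazan dissolved in DMSO, and OD read at 570 nm. % inhibition = (OD0−ODS)/OD0; IC50 was taken as 50% growth inhibition. Mean of three experiments in triplicate.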
In general terms: Tetrazolium dyes change colour on reduction, which living cells bring about.

The test system of the next test is SW-620. In words: Cytotoxicity against human SW620 cells after 48 hrs by MTT assay. Particulars: SW-620, 48 h. In outline: as §1
The subject of the next test is COLO 205. In words: Cytotoxicity against human COLO205 cells after 48 hrs by MTT assay. Conditions: COLO 205, 48 h. In outline: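 COLO205 cells were grown in RPMI1640 with 15% FBS, seeded at 2 × 10^5/mL, and incubated 24 h at 37 °C in 5% CO2. Agents were then given at final 50, 10, 2, 0.4 and 0.08 for 48 h. Read-out used 0.5% MTT for 4 h, DMSO solubilization and OD at 570 nm. Inhibition = (OD0−ODS)/OD0; IC50 = concentration giving 50% inhibition. Mean of three experiments in triplicate.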

As for `CC(=O)O[C@@H]1C[C@@]2(C)[C@@H]3CC=C4[C@@H](C[C@H](O)[C@@H](O)C4(C)C)[C@]3(C)C(=O)C[C@]2(C)[C@H]1C(C)(O)C(=O)/C=C/C(C)(C)O` (stereo partly drawn), the results for the half-maximal inhibitory concentration (IC50) (in test [1]; in the test with SW-620; in the test with COLO 205) were 3.43 µg/mL (≈ 6.12 µM), 0.42 µg/mL (≈ 0.749 µM) and 0.44 µg/mL (≈ 0.785 µM), respectively.
Take `CC(=O)OC(C)(C)CCC(=O)[C@](C)(O)[C@H]1[C@H](O)C[C@@]2(C)[C@@H]3CC=C4[C@@H](C[C@H](O)[C@@H](O)C4(C)C)[C@]3(C)C(=O)C[C@]12C` [HEMSLECIN A]: the IC50 in test [1] was 11.5 µg/mL (≈ 20.5 µM); with SW-620 it was 1.11 µg/mL (≈ 1.97 µM); with COLO 205 it was 1.09 µg/mL (≈ 1.94 µM).
For `C/C(C=O)=C\CC[C@@H](C)[C@H]1CC[C@@]2(C)[C@@H]3CC=C4[C@@H](CC[C@H](O[C@@H]5O[C@H](CO)[C@@H](O)[C@H](O)[C@H]5O)C4(C)C)[C@]3(C)C(=O)C[C@]12C` the same measures were 0.46 µg/mL (≈ 0.746 µM), 0.64 µg/mL (≈ 1.04 µM) and 0.78 µg/mL (≈ 1.26 µM).
On to `CC(=O)O[C@@H]1C[C@@]2(C)[C@@H]3CC=C4[C@@H](C[C@H](O[C@@H]5O[C@H](CO)[C@@H](O)[C@H](O)[C@H]5O)[C@@H](O)C4(C)C)[C@]3(C)C(=O)C[C@]2(C)[C@H]1C(C)(O)C(=O)/C=C/C(C)(C)OC(C)=O` (stereo partly drawn), for which the IC50 turned out to be 8.55 µg/mL (≈ 11.2 µM) in test [1], 6.63 µg/mL (≈ 8.67 µM) with SW-620 and 24.9 µg/mL (≈ 32.6 µM) in the test with COLO 205.
For `CC(C)(O)CCC(=O)[C@](C)(O)[C@H]1[C@H](O)C[C@@]2(C)[C@@H]3CC=C4[C@@H](C[C@H](O)[C@@H](O)C4(C)C)[C@]3(C)C(=O)C[C@]12C` the same measures were 7.09 µg/mL (≈ 13.6 µM), 1.03 µg/mL (≈ 1.98 µM) and 0.64 µg/mL (≈ 1.23 µM).
In the case of `C[C@H](CCC=C(CO)CO)[C@H]1CC[C@@]2(C)[C@@H]3CC=C4[C@@H](CC[C@H](O[C@@H]5O[C@H](CO)[C@@H](O)[C@H](O)[C@H]5O)C4(C)C)[C@]3(C)[C@H](O)C[C@]12C`, the IC50 in test [1] turned out to be 2.96 µg/mL (≈ 4.65 µM); in the test with SW-620 it was 1.99 µg/mL (≈ 3.12 µM); with COLO 205 it was 3.84 µg/mL (≈ 6.03 µM).

Broadly, the IC50 is the point on the concentration scale where inhibition reaches its midpoint. Low readings indicate higher potency, high ones lower potency.
